# Assay results: ChEMBL document CHEMBL1126262, “2-(Aminomethyl)chromans that inhibit iron-dependent lipid peroxidation and protect against central nervous system trauma and ischemia” (J Med Chem, 1992)
# Where “and” joins values, the source holds several entries; their conditions need not be identical. Identical values can stand only once. Calls of active or inactive are those of the source. The rule behind the calls is not given here.
# Key:
# [1] = species: Rattus norvegicus; assay: Tested in vitro for the inhibition of iron-dependent lipid peroxidation against rat brain homogenates, by malondialdehyde (MDA) formation assay; type: functional
# [2] = tested on: Mus musculus; assay: Antagonistic activity against potassium cyanide induced cytotoxic hypoxia in male CF-1 mice at a dose of 20 mg/kg(p<0.05); type: organism-based; set-up: dose 20 mg/kg; settings: in vivo
# [3] = species: Mus musculus; assay: Lowest effective dosage using in Mouse Head Injury Assay; type: functional
# Summary of the method: (§1)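 Unanesthetized male CF-1 mice (17-20 g), concussive head injury from 50-g weight dropped 18 cm (~900 g-cm). Vehicle (0.05 N HCl or 0.5% Tween 80) or drug, 0.001-30.0 mg/kg, iv bolus within 5 min postinjury (oral where indicated). Blind grip-string test at 1 h; groups of 20-25 mice, vehicle plus four dose groups; Duncan's multiple range test.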
# [4] = tested on: Mus musculus; assay: Tested in vivo for neuroprotectant activity against mouse head injury(MHI) model.; type: functional; summary of the method: as §1
# [5] = tested on: Mus musculus; assay: Antagonistic activity against potassium cyanide induced cytotoxic hypoxia in male CF-1 mice at a dose of 10 mg/kg; type: organism-based; set-up: dose 10 mg/kg; settings: in vivo
# [6] = species: Mus musculus; assay: Lowest effective dosage in Mouse Head Injury Assay.; type: functional; summary of the method: as §1
# [7] = tested on: Mus musculus; assay: Tested in vivo for neuroprotectant activity against mouse head injury(MHI) model; IA = Inactive; type: functional, organism-based; summary of the method: as §1
# [8] = tested on: Mus musculus; assay: Antagonistic activity against potassium cyanide induced cytotoxic hypoxia in male CF-1 mice at a dose of 10 mg/kg(p<0.05); type: organism-based; set-up: dose 10 mg/kg; settings: in vivo
Structure (SMILES),"IC50 ([1]; Rattus norvegicus, Brain) [nM]",Grip score [4],Lowest effective dose [6] [mg/kg],also measured
Cc1c(C)c2c(c(C)c1O)CCC(C)(CN1CCCC1)O2 (centres undefined),1400,,,
Cc1c(C)c2c(c(C)c1O)CCC(C)(C(=O)N1CCN(c3cc(N4CCCC4)nc(N4CCCC4)n3)CC1)O2 (centres undefined),500,17.5,,LD50 [2]: 115.2%; Lowest effective dose [3]: 0.01 mg/kg; LD50 [5]: 99.3%
C[C@@H]1C[C@H]2[C@@H]3CCC4=CC(=O)C=C[C@]4(C)C3=CC[C@]2(C)[C@H]1C(=O)CN1CCN(c2cc(N3CCCC3)nc(N3CCCC3)n2)CC1 [TIRILAZAD],,14.5,0.003,LD50 [2]: 128.4%; LD50 [5]: 103.6%
Cc1c(C)c2c(c(C)c1O)CCC(C)(CNCCc1ccccc1)O2.O=C(O)C(=O)O (centres undefined),900,8.7,1,
Cc1c(C)c2c(c(C)c1O)CCC(C)(C(=O)NCCc1ccccc1)O2 (centres undefined),1300,,,
COc1ccc(N2CCN(CC3(C)CCc4c(C)c(O)c(C)c(C)c4O3)CC2)cc1 (centres undefined),200,,,
Cc1c(C)c2c(c(C)c1O)CCC(C)(C(=O)N1CCN(c3ncccn3)CC1)O2 (centres undefined),23000,12,1,
Cc1c(C)c2c(c(C)c1O)CCC(C)(CN1CCN(c3ccc(Cl)cc3)CC1)O2 (centres undefined),900,,,
Cc1c(C)c2c(c(C)c1O)CCC(C)(CCN1CCN(c3cc(N4CCCC4)nc(N4CCCC4)n3)CC1)O2 (centres undefined),1300,,,Grip score [7]: inactive
Cc1c(C)c2c(c(C)c1O)CCC(C)(C(=O)NCCN(C)C)O2 (centres undefined),8700,,,Grip score [7]: inactive
Cc1c(C)c2c(c(C)c1O)CCC(C)(CNCCN(C)C)O2 (centres undefined),1700,,,Grip score [7]: inactive
Cc1c(C)c2c(c(C)c1O)CCC(C)(CN1CCN(c3cc(N4CCCC4)nc(N4CCCC4)n3)CC1)O2.Cl.Cl (stereo in doubt; 60),,11.5,0.001,IC50 [1]: 1100 nM
COc1ccc(CCNCC2(C)CCc3c(C)c(O)c(C)c(C)c3O2)cc1OC.Cl (centres undefined),1000,8.4,0.01,
COc1ccccc1N1CCN(C(=O)C2(C)CCc3c(C)c(O)c(C)c(C)c3O2)CC1 (centres undefined),15000,12.8,0.01,
Cc1c(C)c2c(c(C)c1O)CCC(C)(C(=O)NCCc1ccccn1)O2 (centres undefined),11000,,,
Cc1c(C)c2c(c(C)c1O)CCC(C)(CNc1ccccn1)O2 (centres undefined),200,12.3,0.01,
Cc1c(C)c2c(c(C)c1O)CCC(C)(CN1CCN(c3cc(N4CCCC4)nc(N4CCCC4)n3)CC1)O2.Cl.Cl.O (centres undefined),,13.7 and 14.7,,LD50 [2]: 134.2%; LD50 [8]: 114%; IC50 [1]: 600 nM
COc1ccccc1N1CCN(CC2(C)CCc3c(C)c(O)c(C)c(C)c3O2)CC1 (centres undefined),1000,,,Grip score [7]: inactive
Cc1c(C)c2c(c(C)c1O)CCC(C)(CN1CCN(c3ccccn3)CC1)O2.Cl.O (centres undefined),1000,10.7,0.01,
Cc1c(C)c2c(c(C)c1O)CCC(C)(C(=O)N1CCN(c3ccc(Cl)cc3)CC1)O2 (centres undefined),800,,,
Cc1c(C)c2c(c(C)c1O)CCC(C)(CN1CCN(c3ncccn3)CC1)O2 (centres undefined),1000,10.3,0.01,
Cc1c(C)c2c(c(C)c1O)CCC(C)(C(=O)Nc1ccccn1)O2 (centres undefined),1800,14.4,0.01,
CCNc1cccnc1N1CCN(C(=O)C2(C)CCc3c(C)c(O)c(C)c(C)c3O2)CC1 (centres undefined),12000,,,
CC(=O)Oc1c(C)c(C)c2c(c1C)CCC(C)(CN1CCN(c3cc(N4CCCC4)nc(N4CCCC4)n3)CC1)O2 (centres undefined),1500,9.2,1,
Cc1c(C)c2c(c(C)c1O)CCC(C)(CN(C)CCc1ccccn1)O2 (centres undefined),177000,,,
Cc1c(C)c2c(c(C)c1O)CCC(C)(CNCCCCc1ccccc1)O2 (centres undefined),800,,,
COc1ccc(CNC(=O)C2(C)CCc3c(C)c(O)c(C)c(C)c3O2)cc1OC (centres undefined),5500,,,

Structure (SMILES),"IC50 ([1]; Rattus norvegicus, Brain) [nM]",Grip score [4],Lowest effective dose [6] [mg/kg],also measured
CCNc1cccnc1N1CCN(CC2(C)CCc3c(C)c(O)c(C)c(C)c3O2)CC1.Cl.O (centres undefined),1000,10.4 and 11.9,0.01,
CCN(CC)c1ccc(N2CCN(C(=O)C3(C)CCc4c(C)c(O)c(C)c(C)c4O3)CC2)nc1N(CC)CC (centres undefined),200,,,Grip score [7]: inactive
Cc1c(C)c2c(c(C)c1O)CCC(C)(CN1CCNCC1)O2 (centres undefined),1000,,,
Cc1c(C)c2c(c(C)c1O)CCC(C)(CN1CCN(c3cc(N4CCCC4)nc(N4CCCC4)n3)CC1)O2.Cl.Cl (stereo in doubt; 59),,14.4,,IC50 [1]: 1500 nM
C[C@H]1C[C@@H]2[C@H]([C@@H](O)C[C@@]3(C)[C@H]2CC[C@]3(O)C(=O)COC(=O)CCC(=O)[O-])[C@@]2(C)C=CC(=O)C=C12.[Na+] [METHYLPREDNISOLONE SODIUM SUCCINATE],,13.5,15,
Cc1c(C)c2c(c(C)c1O)CC[C@@](C)(CCC[C@H](C)CCC[C@H](C)CCCC(C)C)O2 [ALPHA-TOCOPHEROL],28000,,,
Cc1c(C)c2c(c(C)c1O)CCC(C)(C(=O)N(C)CCc1ccccn1)O2 (centres undefined),5400,,,
Cc1c(C)c2c(c(C)c1O)CCC(C)(CN1CCN(Cc3ccccc3)CC1)O2.Cl.Cl (centres undefined),1000,13,0.01,LD50 [2]: 181.4%; LD50 [8]: 130%
Cc1c(C)c2c(c(C)c1O)CCC(C)(CNCCCc1ccccc1)O2 (centres undefined),1000,,,
Cc1c(C)c2c(c(C)c1O)CCC(C)(C(=O)N1CCN(c3ccccn3)CC1)O2 (centres undefined),1000,8.2,0.01,
Cc1c(C)c2c(c(C)c1O)CCC(C)(CNc1ccncc1)O2 (centres undefined),16000,,,
Cc1c(C)c2c(c(C)c1O)CCC(C)(CNCc1cccnc1)O2 (centres undefined),48000,,,
COc1ccc(CNCC2(C)CCc3c(C)c(O)c(C)c(C)c3O2)cc1OC (centres undefined),11000,,,
COc1ccc(N2CCN(C(=O)C3(C)CCc4c(C)c(O)c(C)c(C)c4O3)CC2)cc1 (centres undefined),700,,,
CCN(CC)c1ccc(N2CCN(CC3(C)CCc4c(C)c(O)c(C)c(C)c4O3)CC2)nc1N(CC)CC.Cl.O (centres undefined),1000,11.9,0.01,
CC(=O)Oc1c(C)c(C)c2c(c1C)CCC(C)(C(=O)N1CCN(c3cc(N4CCCC4)nc(N4CCCC4)n3)CC1)O2 (centres undefined),17000,,,
Cc1c(C)c2c(c(C)c1O)CCC(C)(C(=O)O)O2 (centres undefined) [TROLOX],43000,,,
Cc1c(C)c2c(c(C)c1O)CCC(C)(C(=O)N1CCCC1)O2 (centres undefined),10000,,,
Cc1c(C)c2c(c(C)c1O)CCC(C)(C(=O)N1CCNCC1)O2 (centres undefined),10000,,,
Cc1c(C)c2c(c(C)c1O)CCC(C)(C(=O)NCc1cccnc1)O2 (centres undefined),47000,,,
Cc1c(C)c2c(c(C)c1O)CCC(C)(C(=O)NCCCCc1ccccc1)O2 (centres undefined),700,,,
Cc1c(C)c2c(c(C)c1O)CCC(C)(CC(=O)N1CCN(c3cc(N4CCCC4)nc(N4CCCC4)n3)CC1)O2 (centres undefined),1300,,,Grip score [7]: inactive
Cc1c(C)c2c(c(C)c1O)CCC(C)(C(=O)N1CCN(Cc3ccccc3)CC1)O2 (centres undefined),1000,,,
Cc1c(C)c2c(c(C)c1O)CCC(C)(CNCCc1ccccn1)O2 (centres undefined),23000,,,
COc1ccc(CCNC(=O)C2(C)CCc3c(C)c(O)c(C)c(C)c3O2)cc1OC (centres undefined),4100,,,
Cc1c(C)c2c(c(C)c1O)CCC(C)(C(=O)Nc1ccncc1)O2 (centres undefined),2300,11.5,0.01,
Cc1c(C)c2c(c(C)c1O)CCC(C)(C(=O)NCCCc1ccccc1)O2 (centres undefined),1000,,,
